# In ChEMBL document CHEMBL4725486, “Effects of C-Terminal B-Chain Modifications in a Relaxin 3 Agonist Analogue” (ACS Med Chem Lett, 2020):
# Legend:
# Relaxin-3 receptor 1 [1] = molecular target: T1, Relaxin-3 receptor 1 (Homo sapiens, UniProt Q9NSD7); assay: Agonist activity at RXFP3 (unknown origin) stably expressed in CHO-K1 cells co-transfected with pCRE assessed as inhibition of forskolin-induced cAMP accumulation measured after 6 hrs by beta-galactosidase reporter gene assay; type: functional, cell-based
# T1 sequence (Q9NSD7 whole entry): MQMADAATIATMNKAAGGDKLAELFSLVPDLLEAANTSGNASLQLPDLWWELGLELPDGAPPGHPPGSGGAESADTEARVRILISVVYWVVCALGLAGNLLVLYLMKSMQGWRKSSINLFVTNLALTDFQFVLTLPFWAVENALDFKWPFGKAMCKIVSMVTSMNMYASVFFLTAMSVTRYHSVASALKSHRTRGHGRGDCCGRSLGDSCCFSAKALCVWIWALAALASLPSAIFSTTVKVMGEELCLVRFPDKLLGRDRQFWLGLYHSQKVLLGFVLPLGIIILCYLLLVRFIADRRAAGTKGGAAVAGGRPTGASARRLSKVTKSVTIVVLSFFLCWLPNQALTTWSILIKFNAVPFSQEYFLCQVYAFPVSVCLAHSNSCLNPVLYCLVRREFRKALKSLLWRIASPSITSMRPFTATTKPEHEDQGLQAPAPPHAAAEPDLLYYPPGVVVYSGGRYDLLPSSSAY
# Method in brief: (§1)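 Cells were CHO lines expressing RXFP3 or RXFP4, which couple to Gi/o. Agonist action was read as inhibition of forskolin-stimulated cAMP in a reporter gene assay after 6 h stimulation. pEC50 values were pooled from 3–4 independent experiments.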
# Relaxin-3 receptor 1 [2] = molecular target: T1, Relaxin-3 receptor 1; assay: Displacement of Eu-labeled H3B1-22R from RXFP3 (unknown origin) stably expressed in CHO-K1 cells by competition binding assay; type: cell-based
# Method in brief: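 Competition binding used europium-labeled H3 B1-22R as the labeled ligand on CHO-RXFP3 cells, with peptides as competitors. pKi values were pooled from 3–4 independent experiments.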
# Relaxin-3 receptor 2 = Relaxin-3 receptor 2 (Homo sapiens, UniProt Q8TDU9); assay: Agonist activity at RXFP4 (unknown origin) stably expressed in CHO cells co-transfected with pCRE assessed as inhibition of forskolin-induced cAMP accumulation measured after 6 hrs by beta-galactosidase reporter gene assay; type: functional, cell-based; method in brief: as §1
# Sequence of Relaxin-3 receptor 2 (Q8TDU9 whole entry): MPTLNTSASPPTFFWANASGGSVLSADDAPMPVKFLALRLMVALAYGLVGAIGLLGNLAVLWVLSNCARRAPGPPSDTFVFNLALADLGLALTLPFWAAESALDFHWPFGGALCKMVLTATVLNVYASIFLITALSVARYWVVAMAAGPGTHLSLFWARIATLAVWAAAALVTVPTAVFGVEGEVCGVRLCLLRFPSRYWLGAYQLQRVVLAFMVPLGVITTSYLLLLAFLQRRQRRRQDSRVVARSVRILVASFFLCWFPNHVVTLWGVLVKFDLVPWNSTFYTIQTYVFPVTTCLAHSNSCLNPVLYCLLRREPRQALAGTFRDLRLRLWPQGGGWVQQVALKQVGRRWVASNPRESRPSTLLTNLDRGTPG
Structure (SMILES),EC50 (Relaxin-3 receptor 1 [1]),Ki (Relaxin-3 receptor 1 [2]),EC50 (Relaxin-3 receptor 2)
CC[C@H](C)[C@@H]1NC(=O)[C@H](CCC(=O)O)NC(=O)[C@H](CO)NC(=O)[C@H](CCCCN)NC(=O)[C@H](CO)NC(=O)[C@H](C)NC(=O)CNC(=O)[C@H](Cc2c[nH]c3ccccc23)NC(=O)[C@H](CCCCN)NC(=O)[C@@H](N)CSSC[C@@H](C(=O)NCC(=O)NCC(=O)N[C@@H](CO)C(=O)N[C@@H](CCCNC(=N)N)C(=O)N[C@@H](Cc2c[nH]c3ccccc23)C(=O)O)NC(=O)[C@H]([C@@H](C)O)NC(=O)[C@H](Cc2ccccc2)NC(=O)[C@H]([C@@H](C)CC)NC(=O)[C@H](C(C)C)NC(=O)[C@H](CCCNC(=N)N)NC(=O)[C@H]([C@@H](C)CC)NC(=O)[C@H](Cc2ccccc2)NC(=O)[C@H](CCC(=O)O)NC(=O)[C@H](CCCNC(=N)N)NC(=O)CNC(=O)[C@@H](NC(=O)[C@H](CC(C)C)NC(=O)[C@H](CCCNC(=N)N)NC(=O)[C@@H](NC(=O)CNC(=O)[C@H](Cc2ccc(O)cc2)NC(=O)[C@@H]2CCCN2C(=O)[C@H](C)NC(=O)[C@H](C)NC(=O)[C@H](CCCNC(=N)N)N[C@@H](Cc2c[nH]c3ccccc23)C(=O)O)C(C)C)CSSC[C@@H](C(=O)O)NC(=O)[C@H](CC(C)C)NC(=O)[C@H](CO)NC(=O)[C@H](CO)NC1=O,6.17 nM,45.7 nM,6.92 nM
CC[C@H](C)[C@@H]1NC(=O)[C@H](CCC(=O)O)NC(=O)[C@H](CO)NC(=O)[C@H](CCCCN)NC(=O)[C@H](CO)NC(=O)[C@H](C)NC(=O)CNC(=O)[C@H](Cc2c[nH]c3ccccc23)NC(=O)[C@H](CCCCN)NC(=O)[C@@H](N)CSSC[C@@H](C(=O)NCC(=O)NCC(=O)N[C@@H](CO)C(=O)N[C@@H](CCCNC(=N)N)C(=O)N[C@@H](Cc2c[nH]c3ccccc23)C(=O)O)NC(=O)[C@H]([C@@H](C)O)NC(=O)[C@H](Cc2ccccc2)NC(=O)[C@H]([C@@H](C)CC)NC(=O)[C@H](C(C)C)NC(=O)[C@H](CCCNC(=N)N)NC(=O)[C@H]([C@@H](C)CC)NC(=O)[C@H](Cc2ccccc2)NC(=O)[C@H](CCC(=O)O)NC(=O)[C@H](CCCNC(=N)N)NC(=O)CNC(=O)[C@@H](NC(=O)[C@H](CC(C)C)NC(=O)[C@H](CCCNC(=N)N)NC(=O)[C@@H](NC(=O)CNC(=O)[C@H](Cc2ccc(O)cc2)NC(=O)[C@@H]2CCCN2C(=O)[C@H](C)NC(=O)[C@H](C)NC(=O)[C@H](CCCNC(=N)N)N[C@H](COC(N)=O)Cc2c[nH]c3ccccc23)C(C)C)CSSC[C@@H](C(=O)O)NC(=O)[C@H](CC(C)C)NC(=O)[C@H](CO)NC(=O)[C@H](CO)NC1=O,6.17 nM,110 nM,19.5 nM
CC[C@H](C)[C@@H]1NC(=O)[C@H](CCC(=O)O)NC(=O)[C@H](CO)NC(=O)[C@H](CCCCN)NC(=O)[C@H](CO)NC(=O)[C@H](C)NC(=O)CNC(=O)[C@H](Cc2c[nH]c3ccccc23)NC(=O)[C@H](CCCCN)NC(=O)[C@@H](N)CSSC[C@@H](C(=O)NCC(=O)NCC(=O)N[C@@H](CO)C(=O)N[C@@H](CCCNC(=N)N)C(=O)N[C@@H](Cc2c[nH]c3ccccc23)C(=O)O)NC(=O)[C@H]([C@@H](C)O)NC(=O)[C@H](Cc2ccccc2)NC(=O)[C@H]([C@@H](C)CC)NC(=O)[C@H](C(C)C)NC(=O)[C@H](CCCNC(=N)N)NC(=O)[C@H]([C@@H](C)CC)NC(=O)[C@H](Cc2ccccc2)NC(=O)[C@H](CCC(=O)O)NC(=O)[C@H](CCCNC(=N)N)NC(=O)CNC(=O)[C@@H](NC(=O)[C@H](CC(C)C)NC(=O)[C@H](CCCNC(=N)N)NC(=O)[C@@H](NC(=O)CNC(=O)[C@H](Cc2ccc(O)cc2)NC(=O)[C@@H]2CCCN2C(=O)[C@H](C)NC(=O)[C@H](C)NC(=O)[C@H](CCCNC(=N)N)N[C@H](CO)Cc2c[nH]c3ccccc23)C(C)C)CSSC[C@@H](C(=O)O)NC(=O)[C@H](CC(C)C)NC(=O)[C@H](CO)NC(=O)[C@H](CO)NC1=O,13.2 nM,331 nM,282 nM
CC[C@H](C)[C@@H]1NC(=O)[C@H](CCC(=O)O)NC(=O)[C@H](CO)NC(=O)[C@H](CCCCN)NC(=O)[C@H](CO)NC(=O)[C@H](C)NC(=O)CNC(=O)[C@H](Cc2c[nH]c3ccccc23)NC(=O)[C@H](CCCCN)NC(=O)[C@@H](N)CSSC[C@@H](C(=O)NCC(=O)NCC(=O)N[C@@H](CO)C(=O)N[C@@H](CCCNC(=N)N)C(=O)N[C@@H](Cc2c[nH]c3ccccc23)C(=O)O)NC(=O)[C@H]([C@@H](C)O)NC(=O)[C@H](Cc2ccccc2)NC(=O)[C@H]([C@@H](C)CC)NC(=O)[C@H](C(C)C)NC(=O)[C@H](CCCNC(=N)N)NC(=O)[C@H]([C@@H](C)CC)NC(=O)[C@H](Cc2ccccc2)NC(=O)[C@H](CCC(=O)O)NC(=O)[C@H](CCCNC(=N)N)NC(=O)CNC(=O)[C@@H](NC(=O)[C@H](CC(C)C)NC(=O)[C@H](CCCNC(=N)N)NC(=O)[C@@H](NC(=O)CNC(=O)[C@H](Cc2ccc(O)cc2)NC(=O)[C@@H]2CCCN2C(=O)[C@H](C)NC(=O)[C@H](C)NC(=O)[C@H](CCCNC(=N)N)N[C@@H](Cc2c[nH]c3ccccc23)C(=O)OC[C@H](NC(C)=O)C(N)=O)C(C)C)CSSC[C@@H](C(=O)O)NC(=O)[C@H](CC(C)C)NC(=O)[C@H](CO)NC(=O)[C@H](CO)NC1=O,4.37 nM,186 nM,7.08 nM
CC[C@H](C)[C@@H]1NC(=O)[C@H](CCC(=O)O)NC(=O)[C@H](CO)NC(=O)[C@H](CCCCN)NC(=O)[C@H](CO)NC(=O)[C@H](C)NC(=O)CNC(=O)[C@H](Cc2c[nH]c3ccccc23)NC(=O)[C@H](CCCCN)NC(=O)[C@@H](N)CSSC[C@@H](C(=O)NCC(=O)NCC(=O)N[C@@H](CO)C(=O)N[C@@H](CCCNC(=N)N)C(=O)N[C@@H](Cc2c[nH]c3ccccc23)C(=O)O)NC(=O)[C@H]([C@@H](C)O)NC(=O)[C@H](Cc2ccccc2)NC(=O)[C@H]([C@@H](C)CC)NC(=O)[C@H](C(C)C)NC(=O)[C@H](CCCNC(=N)N)NC(=O)[C@H]([C@@H](C)CC)NC(=O)[C@H](Cc2ccccc2)NC(=O)[C@H](CCC(=O)O)NC(=O)[C@H](CCCNC(=N)N)NC(=O)CNC(=O)[C@@H](NC(=O)[C@H](CC(C)C)NC(=O)[C@H](CCCNC(=N)N)NC(=O)[C@@H](NC(=O)CNC(=O)[C@H](Cc2ccc(O)cc2)NC(=O)[C@@H]2CCCN2C(=O)[C@H](C)NC(=O)[C@H](C)NC(=O)[C@H](CCCNC(=N)N)N[C@@H](Cc2c[nH]c3ccccc23)C(N)=O)C(C)C)CSSC[C@@H](C(=O)O)NC(=O)[C@H](CC(C)C)NC(=O)[C@H](CO)NC(=O)[C@H](CO)NC1=O,15.8 nM,191 nM,14.5 nM
